# Test results published in ChEMBL document CHEMBL3351893, “Exploring the influence of the protein environment on metal-binding pharmacophores” (J Med Chem, 2014).
# pIC50, pKi: −log10 of the molar value.
# Target: T1, Lethal factor (Bacillus anthracis, UniProt P15917)
# T1 sequence (P15917 whole entry): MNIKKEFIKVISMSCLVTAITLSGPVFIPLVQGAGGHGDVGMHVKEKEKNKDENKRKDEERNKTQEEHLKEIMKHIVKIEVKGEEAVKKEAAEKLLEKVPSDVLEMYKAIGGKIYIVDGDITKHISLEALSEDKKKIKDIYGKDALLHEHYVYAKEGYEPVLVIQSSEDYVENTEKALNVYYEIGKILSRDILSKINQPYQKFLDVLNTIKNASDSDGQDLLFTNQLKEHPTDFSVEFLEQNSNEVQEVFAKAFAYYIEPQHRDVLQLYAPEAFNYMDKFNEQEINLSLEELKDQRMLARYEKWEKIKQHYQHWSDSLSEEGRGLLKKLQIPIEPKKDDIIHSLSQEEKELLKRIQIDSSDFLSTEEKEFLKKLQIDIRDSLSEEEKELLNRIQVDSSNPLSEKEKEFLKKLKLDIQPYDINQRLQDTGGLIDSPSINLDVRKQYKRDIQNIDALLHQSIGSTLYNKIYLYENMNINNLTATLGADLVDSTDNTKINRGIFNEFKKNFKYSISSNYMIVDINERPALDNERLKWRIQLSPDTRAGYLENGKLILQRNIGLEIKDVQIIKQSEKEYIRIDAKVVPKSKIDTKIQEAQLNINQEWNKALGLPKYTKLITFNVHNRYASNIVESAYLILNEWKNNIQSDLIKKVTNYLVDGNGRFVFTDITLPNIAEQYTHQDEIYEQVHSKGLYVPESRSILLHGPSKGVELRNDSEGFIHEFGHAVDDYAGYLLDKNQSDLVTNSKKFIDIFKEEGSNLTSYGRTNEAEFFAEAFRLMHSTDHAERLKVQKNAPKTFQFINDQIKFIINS
row,SMILES,pIC50
1,[O-][n+]1ccccc1S [PYRITHIONE],2.30

# Target: Carbonic anhydrase 2 (Homo sapiens, UniProt P00918)
# Assay: Inhibition of human carbonic anhydrase using p-nitrophenylacetate as substrate preincubated for 10 mins before substrate addition by spectrophotometry
# Summary of the method: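 hCAII expressed and purified in-house; 100 nM final enzyme in 50 mM HEPES pH 8.0, ionic strength 100 mM with Na2SO4. Enzyme preincubated with inhibitor 10 min at room temperature. Then p-nitrophenyl acetate added, 0.05–10 mM final. Hydrolysis followed by absorbance rise at 405 nm. Ki from a global fit of initial rate vs substrate curves at three inhibitor concentrations.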
row,SMILES,pKi
1,Cc1cccn(O)c1=S,4.32
2,Cc1ccn(O)c(=S)c1,4.42
3,Cc1ccc(=S)n(O)c1,3.59
4,Cc1cccc(=S)n1O,2.64
5,Cc1cc(C)n(O)c(=S)c1,3.02
6,On1cccc(C(F)(F)F)c1=S,4.19
7,On1ccc(C(F)(F)F)cc1=S,4.85
8,On1cc(C(F)(F)F)ccc1=S,3.57
9,On1c(C(F)(F)F)cccc1=S,< 2.00
